The source made the active and inactive calls. The calls are words filed in the database; no cut-off is given here.
How the values were obtained:
Apelin receptor [1] = biological target: T1, Apelin receptor (Homo sapiens, UniProt P35414); test: Agonist activity at human APJ receptor expressed in cells c-expressing Galphaq16 assessed as calcium mobilization by FLIPR assay; type: functional, cell-based
T1 sequence (P35414 whole entry): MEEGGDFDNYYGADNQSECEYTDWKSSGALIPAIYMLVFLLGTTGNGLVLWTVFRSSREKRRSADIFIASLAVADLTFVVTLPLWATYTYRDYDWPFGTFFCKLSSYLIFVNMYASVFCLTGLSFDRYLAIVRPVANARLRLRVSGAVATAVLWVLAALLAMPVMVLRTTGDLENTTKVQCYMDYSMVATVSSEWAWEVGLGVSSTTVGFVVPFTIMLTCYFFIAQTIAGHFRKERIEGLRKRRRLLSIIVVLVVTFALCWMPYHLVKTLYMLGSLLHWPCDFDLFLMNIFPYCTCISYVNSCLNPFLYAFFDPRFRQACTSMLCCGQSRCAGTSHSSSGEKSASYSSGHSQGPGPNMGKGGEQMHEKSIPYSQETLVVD
Outline: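 Human APJ-Gαq16 stable cells lifted non-enzymatically, plated 30,000/well, grown 24 h at 37 C to confluence. Loaded with Calcium 5 dye in HBSS with 20 mM HEPES, 1% BSA, 10 µM probenecid, 1 h at 37 C. FLIPR Tetra read ~17 sec baseline, then added agonist at 10x; pyr-apelin-13 as reference.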

[2] = biological target: Neurotensin receptor type 1 (Rattus norvegicus) (UniProt P20789); test: Agonist activity at rat NTS1 receptor expressed in CHOK1 cells assessed as calcium mobilization by FLIPR assay; type: functional, cell-based; conditions: CHO-K1
[3] = biological target: T2, Neurotensin receptor type 2 (Rattus norvegicus, UniProt Q63384); test: (§1) Partial agonist activity at rat NTS2 receptor expressed in CHOK1 cells assessed as calcium mobilization by FLIPR assay; type: functional, cell-based, CHO-K1
T2 sequence (Q63384 whole entry): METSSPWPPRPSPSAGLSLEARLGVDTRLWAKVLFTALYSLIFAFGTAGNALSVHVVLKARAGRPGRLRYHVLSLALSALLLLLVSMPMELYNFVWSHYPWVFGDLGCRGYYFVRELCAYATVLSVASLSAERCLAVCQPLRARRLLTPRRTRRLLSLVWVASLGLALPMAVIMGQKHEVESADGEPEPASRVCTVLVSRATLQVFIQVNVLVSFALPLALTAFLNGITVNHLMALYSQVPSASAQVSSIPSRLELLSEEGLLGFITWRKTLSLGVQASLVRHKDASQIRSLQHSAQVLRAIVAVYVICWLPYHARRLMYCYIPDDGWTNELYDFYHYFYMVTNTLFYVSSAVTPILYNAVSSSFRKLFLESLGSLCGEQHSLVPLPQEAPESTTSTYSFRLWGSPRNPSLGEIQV

[4] = biological target: T3, Neurotensin receptor type 2 (Rattus norvegicus) (UniProt Q63384); test: as §1; type: functional, cell-based; conditions: CHO-K1
T3 sequence (whole entry): T2 sequence (Q63384 whole entry)

[5] = biological target: Neurotensin receptor type 1 (Rattus norvegicus) (UniProt P20789); test: Antagonist activity against rat NTS1 receptor expressed in CHOK1 cells assessed as calcium mobilization by FLIPR assay; type: functional, cell-based; conditions: CHO-K1
Apelin receptor [6] = biological target: T1, Apelin receptor; test: Displacement of [125I]-apelin13 from human APJ receptor expressed in CHOK1 cell membranes after 2 hrs by scintillation counting; set-up: species or system CHO-K1

Neurotensin receptor type 1 (Rattus norvegicus), sequence (P20789 whole entry): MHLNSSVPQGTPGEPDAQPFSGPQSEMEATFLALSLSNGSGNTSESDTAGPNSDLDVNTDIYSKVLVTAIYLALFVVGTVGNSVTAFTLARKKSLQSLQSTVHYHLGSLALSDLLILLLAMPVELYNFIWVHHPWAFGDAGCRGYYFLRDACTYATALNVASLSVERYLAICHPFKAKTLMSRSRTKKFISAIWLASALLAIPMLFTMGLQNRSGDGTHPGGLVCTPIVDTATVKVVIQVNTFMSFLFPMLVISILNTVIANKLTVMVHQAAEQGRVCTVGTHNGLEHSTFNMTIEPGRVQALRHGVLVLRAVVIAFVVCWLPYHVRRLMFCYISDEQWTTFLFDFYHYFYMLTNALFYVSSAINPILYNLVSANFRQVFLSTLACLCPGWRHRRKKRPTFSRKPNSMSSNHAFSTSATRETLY

| Compound | EC50 (Apelin receptor [1]) | other results |
| --- | --- | --- |
| Cc1cc(C(=O)N[C@H](C(=O)O)C2CCCCC2)nn1-c1ccc(F)cc1 | > 30 µM |  |
| COc1cccc(OC)c1-c1cc(C(=O)N[C@@H](CCC2CCCCC2)CC(=O)O)nn1-c1ccc(F)cc1 |  | Activity [2]: inactive; EC50 [3]: 3.41 µM; Emax [4]: 23%; Activity [5]: inactive |
| COc1cccc(OC)c1-c1cc(C(=O)N[C@@H](CCCCN)C(=O)O)nn1-c1ccc(F)cc1 | > 30 µM |  |
| O=C(N[C@H](C(=O)O)C1CCCCC1)c1cc(-c2ccccc2)n(-c2ccc(F)cc2)n1 | > 30 µM |  |
| COc1cccc(OC)c1-c1cc(C(=O)NC(CC(=O)O)C2CCCCC2)nn1-c1ccc(F)cc1 (single isomer, unassigned) |  | Activity [2]: inactive; Emax [4]: 57%; Activity [5]: inactive |
| COc1cccc(OC)c1-c1cc(C(=O)N[C@@H](CCCCNC(=O)OC(C)(C)C)C(=O)O)nn1-c1ccc(F)cc1 | > 30 µM |  |
| COc1cccc(OC)c1-c1cc(C(=O)N[C@@H](Cc2ccccc2)C(=O)O)nn1-c1ccc(F)cc1 | > 30 µM |  |
| COc1cccc(OC)c1-c1cc(C(=O)N[C@@H](CC(C)C)C(=O)O)nn1-c1ccc(F)cc1 | > 30 µM |  |
| O=C(N[C@H](C(=O)O)C1CCCCC1)c1cc(-c2c(O)cccc2O)n(-c2ccc(F)cc2)n1 | > 30 µM |  |
| COc1cccc(OC)c1-c1cc(C(=O)N[C@H](C(=O)NCC(=O)O)C2CCCCC2)nn1-c1ccc(F)cc1 | > 30 µM |  |
| COc1cccc(OC)c1-c1cc(C(=O)N[C@H](CC(=O)O)CC(C)C)nn1-c1ccc(F)cc1 | 9.4 µM | Ki (Apelin receptor [6]): 0.6 µM |
| COc1cccc(OC)c1-c1cc(C(=O)N[C@H](C(=O)O)C2CCCCC2)n(-c2ccc(F)cc2)n1 | > 30 µM |  |
| COc1cccc(OC)c1-c1cc(C(=O)N[C@@H](CCc2ccccc2)CC(=O)O)nn1-c1ccc(F)cc1 | 3 µM | Ki (Apelin receptor [6]): 3 µM |
| COc1cccc(OC)c1-c1cc(C(=O)N[C@H](C(=O)O)c2ccccc2)nn1-c1ccc(F)cc1 | > 30 µM |  |
| COC(=O)CNC(=O)[C@@H](NC(=O)c1cc(-c2c(OC)cccc2OC)n(-c2ccc(F)cc2)n1)C1CCCCC1 | > 30 µM |  |
| COc1cccc(OC)c1-c1cc(C(=O)N[C@H](C(=O)NCc2ccccc2)C2CCCCC2)nn1-c1ccc(F)cc1 | > 30 µM |  |
| COc1cccc(O)c1-c1cc(C(=O)N[C@H](C(=O)O)C2CCCCC2)nn1-c1ccc(F)cc1 | > 30 µM |  |

Second part, led by results:

| EC50 (Apelin receptor [1]) | Compound | other results |
| --- | --- | --- |
| > 30 µM | COc1cccc(OC)c1-c1cc(C(=O)N[C@H](C(=O)N(C)C)C2CCCCC2)nn1-c1ccc(F)cc1 |  |
| > 30 µM | COc1cccc(OC)c1-c1cc(C(=O)Nc2ccccc2C(=O)O)nn1-c1ccc(F)cc1 |  |
| > 30 µM | COc1cccc(OC)c1-c1cc(C(=O)N[C@@H](CCC(N)=O)C(=O)O)nn1-c1ccc(F)cc1 |  |
| > 30 µM | COc1cccc(OC)c1-c1cc(C(=O)N[C@@H](C(=O)O)C2CCCCC2)nn1-c1ccc(F)cc1 |  |
| > 30 µM | COc1cccc(OC)c1-c1cc(C(=O)NCC2CCCCC2)nn1-c1ccc(F)cc1 |  |
| > 30 µM | COc1cccc(OC)c1-c1cc(C(=O)NC2(C(=O)O)CCCCC2)nn1-c1ccc(F)cc1 |  |
| > 30 µM | COc1cccc(OC)c1-c1cc(C(=O)N[C@H](C(=O)O)C(C)C)nn1-c1ccc(F)cc1 |  |
| > 30 µM | COc1cccc(OC)c1-c1cc(C(=O)N[C@H](C(N)=O)C2CCCCC2)nn1-c1ccc(F)cc1 |  |
| > 30 µM | COc1cccc(OC)c1-c1cc(C(=O)N[C@H]2CC[C@H](C(=O)O)CC2)nn1-c1ccc(F)cc1 |  |
| > 30 µM | COc1cccc(OC)c1-c1cc(C(=O)N[C@H](C(=O)NO)C2CCCCC2)nn1-c1ccc(F)cc1 |  |
| > 30 µM | COc1cccc(OC)c1-c1cc(C(=O)NC2(C(=O)O)C3CC4CC(C3)CC2C4)nn1-c1ccc(F)cc1 (configuration not stated) |  |
| > 30 µM | COC(=O)[C@@H](NC(=O)c1cc(-c2c(OC)cccc2OC)n(-c2ccc(F)cc2)n1)C1CCCCC1 |  |
| > 30 µM | COc1cccc(OC)c1-c1cc(C(=O)N2CC[C@H](C(=O)O)C2)nn1-c1ccc(F)cc1 |  |

— ChEMBL document CHEMBL3817733, “Discovery of a novel small molecule agonist scaffold for the APJ receptor” (Bioorg Med Chem, 2016)
